Eight compounds from ChEMBL document CHEMBL3877243, “Synthesis and biological evaluation of novel pentacyclic triterpene α-cyclodextrin conjugates as HCV entry inhibitors” (Eur J Med Chem, 2016) can be followed below.

In brackets after ≈: the same amount, converted by molar mass. Activity calls are given as the source filed them. The calls are words filed in the database; no cut-off is given here.

Data set [1] relates to Hepatitis C virus. Briefly: Antiviral activity against HCV pseudoparticle harboring HCV envelope protein E1, E2 and HIV proviral DNA infected in HuH7 cells assessed as reduction in viral infection at 10 uM pretreated with virus for 6 hrs followed by compound addition measured after 72 hrs by luciferase reporter gene assay. Particulars: Huh-7. The format is functional, Hepacivirus hominis. The method, boiled down:
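Post-entry format: Huh-7 cells incubated with HCVpp at 37 °C for 6 h to allow entry but not reverse transcription, then washed. Compound added at 37 °C for a further 72 h. Luciferase readout, normalised to 0.5% DMSO (final).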

In data set [2] the test system is Hepatitis C virus. Nature of the data set: Antiviral activity against HCV pseudoparticle harboring HCV envelope protein E1, E2 and HIV proviral DNA infected in HuH7 cells assessed as reduction in viral infection at 10 uM preincubated viral particle with cells for 3 hrs followed by test compound addition measured after 72 hrs by luciferase reporter gene assay. Type of data set: functional, Hepacivirus hominis. Particulars: Huh-7. In a few lines:
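Post-binding format: Huh-7 cells incubated with HCVpp at 4 °C for 3 h, then washed thoroughly to remove unbound virus. Cells were then exposed to compound at 37 °C for 72 h. Luciferase readout, normalised to 0.5% DMSO (final).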

Data set [3] can be described thus: Cytotoxicity against MDCK cells measured after 48 hrs by alamar blue assay. Type of data set: toxicity, cell-based, Canis lupus familiaris. The note with it: dog. In a few lines: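 MDCK cells were seeded at 1 × 10⁴ per well and allowed to adhere for 16 h at 37 °C in 5% CO₂. Compounds were added at 0.1, 1, 10 and 100, in triplicate, against 1% DMSO controls, for 48 h. AlamarBlue was then added for 2 h and fluorescence read (ex 530, em 590 nm). Percent viability gave CC50.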

Data set [4] concerns Hepatitis C virus. Nature of the data set: Antiviral activity against HCV pseudoparticle harboring HCV envelope protein E1 and E2 and HIV proviral DNA assessed as inhibition of pseudoparticle entry into human Huh7 cells at 5 uM measured after 3 days by luciferase reporter gene assay relative to control. Type of data set: functional, Hepacivirus hominis. The note with it: Huh-7, 72 h. In a few lines: (§1)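 Huh-7 cells (5 × 10³/well) seeded 24 h, then infected with HCVpp or VSVGpp (HIV pNL4-3 luciferase backbone with HCV E1E2 or VSV G, made in 293T cells) with compound in 1% DMSO at 37 °C. Luciferase read 3 days post-infection. % inhibition = 100 − background-subtracted signal as % of DMSO wells. Duplicates, ≥3 repeats.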

The test system of data set [5] is Hepatitis C virus. Nature of the data set: Antiviral activity against HCV pseudoparticle harboring HCV envelope protein E1, E2 and HIV proviral DNA infected in HuH7 cells assessed as reduction in viral infection at 10 uM preincubated cells with test compound for 3 hrs followed by viral infection measured after 72 hrs by luciferase reporter gene assay. Type of data set: functional, Hepacivirus hominis. The note with it: Huh-7. In a few lines: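 Pre-treatment format: Huh-7 cells incubated 3 h at 37 °C with compound in DMEM/10% FBS, then washed to remove unbound compound. Cells were then infected with HCVpp at 37 °C for 72 h. Luciferase readout, normalised to 0.5% DMSO (final).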

Data set [6] can be described thus: Selectivity index, ratio of CC50 for MDCK cells to IC50 for HCV pseudoparticle expressing envelope protein E1 and E2 to. The format is functional. In a few lines:
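SI = MDCK CC50 / HCVpp IC50. The IC50 came from HIV pNL4-3 luciferase pseudoparticles carrying HCV E1E2, made in 293T cells. Huh-7 cells (5 × 10³ per well, seeded 24 h earlier) were infected with compound present at 37 °C, and luciferase was read 3 days later. Inhibition was normalised to DMSO wells minus uninfected background. IC50 values are means of at least three independent determinations.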

The test system of data set [7] is Hepatitis C virus. Briefly: Antiviral activity against HCV pseudoparticle harboring HCV envelope protein E1 and E2 and HIV proviral DNA assessed as inhibition of pseudoparticle entry into human Huh7 cells measured after 3 days by luciferase reporter gene assay. Type of data set: functional, cell-based, Hepacivirus hominis. Particulars: Huh-7, 72 h. The method, boiled down: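 Huh-7 cells infected with HCVpp with compound at six concentrations spanning the nanomolar range upward, 37 °C. Luciferase read 3 days post-infection, normalised to DMSO-only wells minus uninfected background. Each concentration in triplicate. IC50 is the mean of at least three independent determinations.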

Data set [8] has as its system Hepatitis C virus. Nature of the data set: Antiviral activity against HCV pseudoparticle harboring HCV envelope protein E1, E2 and HIV proviral DNA infected in HuH7 cells assessed as reduction in viral infection at 10 uM incubated with virus and compound for 3 hrs by luciferase reporter gene assay. Type of data set: functional, Hepacivirus hominis. Particulars: Huh-7, 3 h. In a few lines:
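Pre-binding format: Huh-7 cells incubated with compound plus HCVpp at 4 °C for 3 h to allow virus binding. Readout is a luciferase pseudovirus-entry signal, normalised to 0.5% DMSO (final). An anti-CD81 antibody served as positive control.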

Data set [9] is described as follows: Aqueous solubility of the compound at room temperature measured per 100 ml of solution. Type of data set: physicochemical. Particulars: buffer.
Data set [10] in a line: Aqueous solubility of the compound by HPLC method. The format is physicochemical. The note with it: buffer.
For data set [11], the system named is Vesicular stomatitis virus. Briefly: Antiviral activity against VSV pseudoparticle harboring VSV G protein and HIV proviral DNA assessed as inhibition of pseudoparticle entry into human Huh7 cells measured after 3 days by luciferase reporter gene assay. Type of data set: functional, cell-based. The note with it: Huh-7. The method, boiled down: as §1
A short description of data set [12]: Aqueous solubility of the compound at 100 ug/ml incubated for 1 hr. Type of data set: physicochemical. Particulars: buffer.

`CC1(C)CC[C@]2(C(=O)NCc3cn(C[C@H]4O[C@@H]5O[C@H]6[C@H](O)[C@@H](O)[C@@H](O[C@H]7[C@H](O)[C@@H](O)[C@@H](O[C@H]8[C@H](O)[C@@H](O)[C@@H](O[C@H]9[C@H](O)[C@@H](O)[C@@H](O[C@H]%10[C@H](O)[C@@H](O)[C@@H](O[C@H]4[C@H](O)[C@H]5O)O[C@@H]%10CO)O[C@@H]9CO)O[C@@H]8CO)O[C@@H]7CO)O[C@@H]6CO)nn3)[C@H](O)C[C@]3(C)C(=CC[C@@H]4[C@@]5(C)CC[C@H](O)C(C)(C)[C@@H]5CC[C@]43C)[C@H]2C1`: the inhibition at 10 µM in the data set with Hepatitis C virus [1] was 10 to 30%; with Hepatitis C virus [2], > 90%; in the data set with Hepatitis C virus [5] it was 10 to 30%; with Hepatitis C virus [8] it was 10 to 30%. In addition, the CC50 at 48 h in [3] was > 100 µM. The inhibition at 5 µM in the data set with Hepatitis C virus [4] came to 95%. Moreover, the “Ratio CC50/IC50” value in data set [6] is given as >400. The IC50 in the data set with Hepatitis C virus [7] worked out at 0.25 µM.
Turning to `OC[C@H]1O[C@@H]2O[C@H]3[C@H](O)[C@@H](O)[C@@H](O[C@H]4[C@H](O)[C@@H](O)[C@@H](O[C@H]5[C@H](O)[C@@H](O)[C@@H](O[C@H]6[C@H](O)[C@@H](O)[C@@H](O[C@H]7[C@H](O)[C@@H](O)[C@@H](O[C@H]1[C@H](O)[C@H]2O)O[C@@H]7CO)O[C@@H]6CO)O[C@@H]5CO)O[C@@H]4CO)O[C@@H]3CO` [ALFADEX], the solubility in [9] is 14.5 g.
Consider `CC(=O)OC[C@H]1O[C@@H]2O[C@H]3[C@H](OC(C)=O)[C@@H](OC(C)=O)[C@@H](O[C@H]4[C@H](OC(C)=O)[C@@H](OC(C)=O)[C@@H](O[C@H]5[C@H](OC(C)=O)[C@@H](OC(C)=O)[C@@H](O[C@H]6[C@H](OC(C)=O)[C@@H](OC(C)=O)[C@@H](O[C@H]7[C@H](OC(C)=O)[C@@H](OC(C)=O)[C@@H](O[C@H]1[C@H](OC(C)=O)[C@H]2OC(C)=O)O[C@@H]7COC(C)=O)O[C@@H]6COC(C)=O)O[C@@H]5Cn1cc(CNC(=O)[C@]25CCC(C)(C)C[C@@H]2C2=CC[C@@H]6[C@@]7(C)CC[C@H](O)C(C)(C)[C@@H]7CC[C@@]6(C)[C@]2(C)C[C@H]5O)nn1)O[C@@H]4COC(C)=O)O[C@@H]3COC(C)=O`, for which the inhibition at 10 µM is 10 to 30% with Hepatitis C virus [1], > 90% in the data set on Hepatitis C virus [2], 10 to 30% with Hepatitis C virus [5] and 10 to 30% in the data set with Hepatitis C virus [8]. Also, the CC50 at 48 h in data set [3] was > 100 µM. In addition, the inhibition at 5 µM in the data set on Hepatitis C virus [4] stood at 80%. Moreover, the “Ratio CC50/IC50” value in [6] is on record as >85. In the data set with Hepatitis C virus [7], the IC50 is 1.18 µM.
`CC1(C)CC[C@]2(C(=O)O)CC[C@]3(C)C(=CC[C@@H]4[C@@]5(C)CC[C@H](O)C(C)(C)[C@@H]5CC[C@]43C)[C@@H]2C1` [OLEANOLIC_ACID] yielded a solubility in data set [10] of 0.05 µg/mL (≈ 0.109 µM).
With `C=C(C)[C@@H]1CC[C@]2(C(=O)NCc3cn(C[C@H]4O[C@@H]5O[C@H]6[C@H](O)[C@@H](O)[C@@H](O[C@H]7[C@H](O)[C@@H](O)[C@@H](O[C@H]8[C@H](O)[C@@H](O)[C@@H](O[C@H]9[C@H](O)[C@@H](O)[C@@H](O[C@H]%10[C@H](O)[C@@H](O)[C@@H](O[C@H]4[C@H](O)[C@H]5O)O[C@@H]%10CO)O[C@@H]9CO)O[C@@H]8CO)O[C@@H]7CO)O[C@@H]6CO)nn3)CC[C@]3(C)[C@H](CC[C@@H]4[C@@]5(C)CC[C@H](O)C(C)(C)[C@@H]5CC[C@]43C)[C@@H]12`, in the data set on Hepatitis C virus [4], the inhibition at 5 µM came out at 60%. In data set [11], the inhibition result is “Active”.
The compound `C=C(C)[C@@H]1CC[C@]2(C(=O)O)CC[C@]3(C)[C@H](CC[C@@H]4[C@@]5(C)CC[C@H](O)C(C)(C)[C@@H]5CC[C@]43C)[C@@H]12` [BETULINIC ACID] registered a solubility at 1 h in data set [12] of 0.02 µg/mL (≈ 0.0438 µM).
Take `CC1(C)CC[C@]2(C(=O)O)[C@H](O)C[C@]3(C)C(=CC[C@@H]4[C@@]5(C)CC[C@H](O)C(C)(C)[C@@H]5CC[C@]43C)[C@@H]2C1`: in data set [3], it took 15.4 µM to reach half-maximal cytotoxicity (CC50 at 48 h). The “Ratio CC50/IC50” value in data set [6] was determined as 11.
`C=C(C)[C@@H]1CC[C@]2(C(=O)NCc3cn(C[C@H]4O[C@@H]5O[C@H]6[C@H](OC(C)=O)[C@@H](OC(C)=O)[C@@H](O[C@H]7[C@H](OC(C)=O)[C@@H](OC(C)=O)[C@@H](O[C@H]8[C@H](OC(C)=O)[C@@H](OC(C)=O)[C@@H](O[C@H]9[C@H](OC(C)=O)[C@@H](OC(C)=O)[C@@H](O[C@H]%10[C@H](OC(C)=O)[C@@H](OC(C)=O)[C@@H](O[C@H]4[C@H](OC(C)=O)[C@H]5OC(C)=O)O[C@@H]%10COC(C)=O)O[C@@H]9COC(C)=O)O[C@@H]8COC(C)=O)O[C@@H]7COC(C)=O)O[C@@H]6COC(C)=O)nn3)CC[C@]3(C)[C@H](CC[C@@H]4[C@@]5(C)CC[C@H](O)C(C)(C)[C@@H]5CC[C@]43C)[C@@H]12`: the inhibition at 5 µM in the data set on Hepatitis C virus [4] was 60%. The inhibition entry in [11] is “Active”.
